The structures appear in SMILES notation. The source made the active and inactive calls. No cut-off for these calls is given here.

A short description of data set [1]: Antiproliferative activity against human K562 cells after 48 hrs by MTT assay. The data set is classed as functional, cell-based. Conditions: K562, 48 h. An outline of the steps:
(§1)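 Cells kept in RPMI-1640 with 10% heat-inactivated FBS, 37°C, 5% CO2. 10^4 cells/well seeded, compounds (dissolved in DMSO or PBS, diluted in medium) added after 4 h at final 200, 150, 100, 50 and 10 μM for 48 h. MTT then 4 h, formazan dissolved in DMSO, OD 570 nm. Growth inhibition vs medium control; IC50 from inhibition ratios; three independent experiments in triplicate.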
Background: Tetrazolium dyes change colour on reduction, which living cells bring about.

Data set [2] in a line: Antiproliferative activity against human HeLa cells after 48 hrs by MTT assay. The data set is classed as functional, cell-based. The essentials: as §1
Data set [3] in a line: Antiproliferative activity against human MCF7 cells after 48 hrs by MTT assay. The conditions noted are these: MCF7, 48 h. The data set is classed as functional, cell-based. An outline of the steps:
as §1

Data set [4] deals with DNA topoisomerase 2-alpha (Homo sapiens) (UniProt P11388). Description: Inhibition of human topoisomerase-2 alpha-mediated kinetoplast DNA decatenation at 3.15 to 200 uM after 15 mins by ethidium bromide staining based agarose gel electrophoresis relative to etoposide. The essentials:
(§2)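 Human topo IIα (0.5 units) with 20 µg/mL kDNA in 50 mM Tris-HCl pH 8.0, 0.5 mM DTT, 10 mM MgCl2, 2 mM ATP. Compounds at 3.15, 12.5, 50 and 200 µM, 15 min at 37°C; stopped with SDS/glycerol. Products run on 1% agarose, 50 V, 50 min, ethidium bromide-stained, viewed under UV. Controls without enzyme and without inhibitor; etoposide reference.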

Data set [5] is described as follows: Anti-metastatic activity against H22 cells xenografted in Balb/c mouse assessed as inhibition of metastasized nodes on lung surface at 10 mg/kg/day, ig administered 6 days per week for two consecutive weeks measured on day 13 post dose by microscopic method relative to control. The class given is functional. Conditions: po. The essentials:
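BALB/c mice (18~22 g, both sexes) injected via tail vein with 6 × 10^6 H22 ascites cells. After 24 h, randomized into groups of 10. Compounds given intragastrically at 10 mg/kg in 0.5% CMC-Na (2 mg/ml), vehicle to controls. Lung-surface metastatic nodes counted under microscope; inhibition rate from mean node counts vs vehicle group.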

The target of data set [6] is DNA topoisomerase 2-alpha (Homo sapiens) (UniProt P11388). Description: Inhibition of human topoisomerase-2 alpha-mediated kinetoplast DNA decatenation at 3.15 to 200 uM after 15 mins by ethidium bromide staining based agarose gel electrophoresis. The essentials:
as §2

The nature of data set [7]: Anti-metastatic activity against H22 cells xenografted in Balb/c mouse assessed as lung weight at 10 mg/kg/day, ig administered 6 days per week for two consecutive weeks measured on day 12 post last dose (reference value: 0.287 +/- 0.117 g). The class given is functional.
Data set [8] relates to Mus musculus. Description: Toxicity in Balb/c mouse xenografted with […] cells assessed as body weight at 10 mg/kg/day, ig administered 6 days per week for two consecutive weeks (reference value: 20.17 +/- 3.66 g). The data set is classed as organism-based. Conditions: in vivo, po, 144 h. For orientation: In xenograft studies the graft and the host belong to different species.

The test system of data set [9] is Mus musculus. Kind of data set: Toxicity in Balb/c mouse xenografted with […] cells assessed as mouse survival at 10 mg/kg/day, ig administered 6 days per week for two consecutive weeks. Conditions: in vivo, po, 144 h. The data set is classed as organism-based. An outline of the steps:
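H22 hepatocarcinoma ascites from BALB/c donor mice was diluted 1:4 in saline (3 × 10^7 cells/ml), and 0.2 mL (6 × 10^6 cells) was injected via tail vein into BALB/c mice weighing 18~22 g. After 24 h, mice were weighed and randomised into 7 groups of 10, half of each sex. Compound was given intragastrically at 2 mg/ml in 0.5% CMC-Na, with vehicle controls. Surviving animals were counted against the original number per group.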

In data set [10] the target is DNA topoisomerase 2-alpha (Homo sapiens) (UniProt P11388). Kind of data set: Inhibition of human topoisomerase-2 alpha-mediated kinetoplast DNA decatenation after 15 mins by ethidium bromide staining based agarose gel electrophoresis. The essentials:
as §2

Data set [11] can be described thus: Antiproliferative activity against human NCI60 cells after 48 hrs by SRB assay. The data set is classed as functional, cell-based. The conditions noted are these: NCI60, 48 h. In general terms: The SRB assay estimates cell density from bound dye.

Sequence of DNA topoisomerase 2-alpha (Homo sapiens) (P11388 whole entry): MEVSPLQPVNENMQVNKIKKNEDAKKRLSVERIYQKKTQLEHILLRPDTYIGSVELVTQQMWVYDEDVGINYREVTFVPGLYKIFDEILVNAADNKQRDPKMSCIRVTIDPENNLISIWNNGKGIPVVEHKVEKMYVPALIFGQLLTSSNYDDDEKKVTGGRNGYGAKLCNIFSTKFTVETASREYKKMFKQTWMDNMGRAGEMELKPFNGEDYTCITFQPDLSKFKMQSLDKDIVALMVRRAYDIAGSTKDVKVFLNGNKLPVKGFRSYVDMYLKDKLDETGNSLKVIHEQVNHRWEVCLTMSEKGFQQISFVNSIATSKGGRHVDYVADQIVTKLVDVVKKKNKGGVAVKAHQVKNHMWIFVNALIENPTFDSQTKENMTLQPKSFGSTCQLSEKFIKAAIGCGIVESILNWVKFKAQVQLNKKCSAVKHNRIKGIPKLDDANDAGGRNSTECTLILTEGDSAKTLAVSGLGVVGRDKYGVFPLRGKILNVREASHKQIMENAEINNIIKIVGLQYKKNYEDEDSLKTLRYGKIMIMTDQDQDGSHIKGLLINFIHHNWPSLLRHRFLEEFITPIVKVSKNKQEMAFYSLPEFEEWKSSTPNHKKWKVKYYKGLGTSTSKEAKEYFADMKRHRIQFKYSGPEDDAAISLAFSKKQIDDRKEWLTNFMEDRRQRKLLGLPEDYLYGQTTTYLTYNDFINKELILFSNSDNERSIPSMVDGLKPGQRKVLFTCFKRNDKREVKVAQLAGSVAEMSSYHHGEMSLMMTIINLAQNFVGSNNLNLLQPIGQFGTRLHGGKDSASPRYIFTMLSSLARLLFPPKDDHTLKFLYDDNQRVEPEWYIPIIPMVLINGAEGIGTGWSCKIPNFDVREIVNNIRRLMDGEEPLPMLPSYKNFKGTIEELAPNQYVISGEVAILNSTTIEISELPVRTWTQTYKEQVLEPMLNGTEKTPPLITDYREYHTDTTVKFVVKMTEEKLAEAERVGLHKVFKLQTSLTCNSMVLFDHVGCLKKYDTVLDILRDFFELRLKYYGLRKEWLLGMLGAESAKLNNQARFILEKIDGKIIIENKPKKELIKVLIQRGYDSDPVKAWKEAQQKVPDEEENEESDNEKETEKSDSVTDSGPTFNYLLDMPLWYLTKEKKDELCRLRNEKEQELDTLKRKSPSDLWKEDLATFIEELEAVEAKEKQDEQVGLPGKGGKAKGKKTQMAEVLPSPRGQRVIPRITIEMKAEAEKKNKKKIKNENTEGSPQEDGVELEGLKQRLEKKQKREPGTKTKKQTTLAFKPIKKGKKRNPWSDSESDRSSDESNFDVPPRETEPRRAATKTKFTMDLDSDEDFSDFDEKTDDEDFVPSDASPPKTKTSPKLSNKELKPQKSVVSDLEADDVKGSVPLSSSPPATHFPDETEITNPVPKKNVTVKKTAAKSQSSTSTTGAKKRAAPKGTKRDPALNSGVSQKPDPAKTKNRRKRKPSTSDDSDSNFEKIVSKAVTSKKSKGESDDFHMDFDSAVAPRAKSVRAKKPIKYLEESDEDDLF

For the compound `COC(=O)[C@H](Cc1ccccc1)NC(=O)c1ccc(Oc2nc3cc(Cl)ccc3nc2C)cc1`, the results for the IC50 in [1], in data set [2] and in [3] were 27.5 µM, 28.8 µM and 25.5 µM, respectively.
`CCCCCCCCCCCCNc1nc2ccccc2nc1Oc1ccc(C(=O)N[C@@H](Cc2ccccc2)C(=O)O)cc1` came in with a fold change (FC) in data set [4] of 4. In addition, the IC50 is 7.37 µM in data set [1], 9.19 µM in data set [2] and 6.79 µM in data set [3]. Also, the inhibition in vivo at 10 mg/kg/day in data set [5] was determined as 33.7%. In addition, in data set [6], the inhibition entry was “Active”. Further, the Activity in data set [7] came to 0.197 g; in the data set with Mus musculus [8] it was 20.85 g.
With `Cc1nc2ccc(Cl)cc2nc1Oc1ccc(C(=O)N[C@@H](CC(C)C)C(=O)O)cc1`, the IC50 in data set [1] came to 14.5 µM; in data set [2] it was 16.4 µM; in data set [3], 15.1 µM. Besides, the figures for the Activity entry (in the data set with Mus musculus [9]; in data set [7]; in the data set with Mus musculus [8]) were “Non-Toxic”, 0.254 g and 23.25 g, respectively. The inhibition in vivo at 10 mg/kg/day in data set [5] is 14.8%.
Consider `CC(C)(C)Nc1nc2ccccc2nc1Oc1ccc(C(=O)N[C@@H](Cc2ccccc2)C(=O)O)cc1`, for which the results for the IC50 in data set [1], in data set [2] and in data set [3] were 15.2 µM, 20.5 µM and 25.3 µM, respectively.
With `COC(=O)[C@H](CC(C)C)NC(=O)c1ccc(Oc2nc3cc(Cl)ccc3nc2C)cc1`, the IC50 amounted to 22 µM in data set [1], 18.6 µM in data set [2] and 19.1 µM in data set [3].
Regarding `CCCCCCCCCCCCNc1nc2ccccc2nc1Oc1ccc(C(=O)N[C@@H](Cc2ccccc2)C(=O)OC)cc1`, the IC50 in [1] was 30.5 µM; in data set [2], 34.4 µM; in data set [3] it was 33.4 µM.
As for `CCCCCCCCCCCCNc1nc2ccccc2nc1Oc1ccc(C(=O)N[C@@H](C)C(=O)O)cc1`, the inhibition result in [10] is “Dose-dependent effect”. In addition, the IC50 in data set [1] came to 3.28 µM; in data set [2], 6.24 µM; in [3], 4.11 µM. Moreover, the inhibition in vivo at 10 mg/kg/day in data set [5] was 42.5%. The values for the Activity (in data set [7]; in the data set with Mus musculus [8]) were 0.23 g and 24.62 g, respectively.
`Cc1nc2ccccc2nc1Oc1ccc(C(=O)N[C@@H](C)C(=O)O)cc1`: the IC50 is 28.1 µM in data set [1], 22.3 µM in data set [2] and 25.6 µM in data set [3].
Taken in the same sequence, the figures for `COC(=O)CNC(=O)c1ccc(Oc2nc3ccccc3nc2NC(C)(C)C)cc1` were more than 50 µM, more than 50 µM and more than 50 µM.
For `COC(=O)[C@H](CC(C)C)NC(=O)c1ccc(Oc2nc3ccccc3nc2C)cc1`, the IC50 in [1] came out at 22.6 µM; in data set [2], 21.6 µM; in data set [3], 25.5 µM.
On to `Cc1nc2ccccc2nc1Oc1ccc(C(=O)N[C@@H](CC(C)C)C(=O)O)cc1`, for which the IC50 came to 19.5 µM in data set [1], 17.3 µM in data set [2] and 14.7 µM in [3]. The Activity result is “Non-Toxic” with Mus musculus [9], 0.238 g in data set [7] and 22.46 g with Mus musculus [8]. Further, the inhibition in vivo at 10 mg/kg/day in [5] was 11%.
`COC(=O)[C@H](CC(C)C)NC(=O)c1ccc(Oc2nc3ccccc3nc2NC(C)(C)C)cc1`: the IC50 in data set [1], in [2] and in data set [3] was more than 50 µM in each case.
As to `COc1cccc2c1C(=O)c1c(O)c3c(c(O)c1C2=O)C[C@@](O)(C(=O)CO)C[C@@H]3O[C@H]1C[C@H](N)[C@H](O)[C@H](C)O1` [DOXORUBICIN], the values for the IC50 in [1] and in [2] were 13.5 µM and 11.5 µM, respectively. The inhibition in vivo at 10 mg/kg/day in data set [5] was 59.9%. Also, the Activity in data set [7] came to 0.217 g; with Mus musculus [8] it was 23.32 g.
As for `CC[C@@H](C)[C@H](NC(=O)c1ccc(Oc2nc3ccccc3nc2C)cc1)C(=O)OC`, the results for the IC50 in data set [1], in data set [2] and in data set [3] were 38.3 µM, more than 50 µM and 36.1 µM, respectively.
Turning to `CC[C@@H](C)[C@H](NC(=O)c1ccc(Oc2nc3ccccc3nc2C)cc1)C(=O)O`, the IC50 in data set [1] was 30.5 µM; in [2], 33.2 µM; in [3] it was 35.7 µM.
The like results for `COC(=O)[C@H](C)NC(=O)c1ccc(Oc2nc3ccc(Cl)cc3nc2C)cc1` were, in that order, 26 µM, 42.5 µM and 33.8 µM.
On to `Cc1nc2cc(Cl)ccc2nc1Oc1ccc(C(=O)N[C@@H](C)C(=O)O)cc1`, for which the IC50 in data set [1] is 20.9 µM; in data set [2], 30 µM; in data set [3], 19.4 µM.
For the compound `CC[C@@H](C)[C@H](NC(=O)c1ccc(Oc2nc3ccccc3nc2NC(C)(C)C)cc1)C(=O)O`, the IC50 in data set [1] turned out to be 18.3 µM; in data set [2] it was 13.4 µM; in data set [3], 11.3 µM. Besides, the Activity entry is given as “Non-Toxic” in the data set on Mus musculus [9], 0.211 g in data set [7] and 21.84 g in the data set with Mus musculus [8]. In data set [5], the inhibition in vivo at 10 mg/kg/day turned out to be 27.6%.
As for `Cc1nc2cc(Cl)ccc2nc1Oc1ccc(C(=O)N[C@@H](CC(C)C)C(=O)O)cc1`, the IC50 was 21.3 µM in data set [1], 25 µM in data set [2] and 17.4 µM in data set [3].
The like results for `COC(=O)[C@H](C)NC(=O)c1ccc(Oc2nc3ccccc3nc2C)cc1` were, in that order, 45.5 µM, 32.2 µM and 38.4 µM.
As to `COC(=O)[C@H](Cc1ccccc1)NC(=O)c1ccc(Oc2nc3ccccc3nc2NC(C)(C)C)cc1`, the IC50 was 10.3 µM in data set [1], more than 50 µM in data set [2] and more than 50 µM in [3].
Turning to `C[C@@H](Oc1ccc(Oc2cnc3ccc(Cl)cc3n2)cc1)C(=O)O` [R(+)XK469], in data set [11], inhibition was half-maximal at 70 µM (IC50).
As for `COC(=O)[C@H](CC(C)C)NC(=O)c1ccc(Oc2nc3ccc(Cl)cc3nc2C)cc1`, the IC50 in [1] amounted to 32.6 µM; in data set [2] it was 37.6 µM; in data set [3], 22.8 µM.
The like results for `Cc1nc2ccc(Cl)cc2nc1Oc1ccc(C(=O)N[C@@H](Cc2ccccc2)C(=O)O)cc1` were, in that order, 21.5 µM, 20.2 µM and 20.2 µM.
The like results for `CCCCCCCCCCCCNc1nc2ccccc2nc1Oc1ccc(C(=O)N[C@H](C(=O)OC)[C@H](C)CC)cc1` were, in that order, 30.8 µM, 40.3 µM and 43.3 µM.
On to `CC(C)C[C@H](NC(=O)c1ccc(Oc2nc3ccccc3nc2NC(C)(C)C)cc1)C(=O)O`, for which the IC50 came to 42.3 µM in data set [1], 39.2 µM in data set [2] and 40.3 µM in data set [3].
As for `CCCCCCCCCCCCNc1nc2ccccc2nc1Oc1ccc(C(=O)N[C@H](C(=O)O)[C@H](C)CC)cc1`, the IC50 in data set [1] came to 21.5 µM; in data set [2], 35.5 µM; in data set [3], 30.4 µM.
Take `CCCCCCCCCCCCNc1nc2ccccc2nc1Oc1ccc(C(=O)N[C@@H](C)C(=O)OC)cc1`: the values for the IC50 in data set [1], in [2] and in [3] were 26.7 µM, 28.5 µM and 33.8 µM, respectively.
`COc1cc([C@@H]2c3cc4c(cc3[C@@H](O[C@@H]3O[C@@H]5CO[C@@H](C)O[C@H]5[C@H](O)[C@H]3O)[C@H]3COC(=O)[C@H]23)OCO4)cc(OC)c1O`: the inhibition entry in data set [6] is “Active”.
As to `CC(C)(C)Nc1nc2ccccc2nc1Oc1ccc(C(=O)NCC(=O)O)cc1`, the IC50 in [1], in [2] and in data set [3] was more than 50 µM in each case.
As to `C[C@H](NC(=O)c1ccc(Oc2nc3ccccc3nc2NC(C)(C)C)cc1)C(=O)O`, the IC50 in data set [1] was found to be 26.4 µM; in data set [2], 23.4 µM; in data set [3] it was 29.4 µM.
Turning to `CC[C@@H](C)[C@H](NC(=O)c1ccc(Oc2nc3ccccc3nc2NC(C)(C)C)cc1)C(=O)OC`, the IC50 was determined as 38.7 µM in data set [1], 31.9 µM in [2] and 33.4 µM in [3].
With `COC(=O)[C@H](C)NC(=O)c1ccc(Oc2nc3ccccc3nc2NC(C)(C)C)cc1`, the IC50 came to 42.2 µM in data set [1], 55.2 µM in data set [2] and 38.4 µM in data set [3].

In general, IC50 refers to the concentration at which inhibition is half-maximal. A lower IC50 goes with greater potency. One may read the inhibition in vivo as how much of the control response was suppressed.
